Assay [1] has as its system CHO-MG. Nature of the assay: Cellular uptake of conjugates in CHO-MG cells at a concentration of 10 uM (+/-15% SEM). The class given is functional, cell-based. Conditions: Cricetulus griseus. In outline: (§1)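 Conjugates added 24 h after seeding (1 × 10^5 cells/mL, RPMI 1640 with 10% FCS and 2 mM aminoguanidine; proline added for CHO-MG) and left for 24 h. Cells were washed in 0.14 M NaCl, sonicated in 0.2 N HClO4/2 M NaCl and held 16 h at 4 °C. Conjugate in the supernatant was measured by fluorimetry against standards and expressed per mg protein (Folin). Mean of three determinations (±15%).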

The subject of assay [2] is CHO. Nature of the assay: In vitro 50% cell growth inhibition by the compound in CHO cells (control). The class given is functional, cell-based. The following applies: Cricetulus griseus. In outline: (§2)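 CHO or CHO-MG cells were trypsinized and plated singly at 2 × 10^3 cells/mL in RPMI 1640/10% FCS with 2 mM aminoguanidine (proline for CHO-MG). Conjugates were added after overnight incubation, with 48 h exposure. Growth was read by MTT formazan absorbance at 540 nm relative to untreated controls. The value is the concentration giving 25% or 50% growth inhibition.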

The subject of assay [3] is L1210. The experiment in a line: In vitro 25% cell growth inhibition by the compound in L1210 cells with 5 mM DFMO addition. The following applies: Mus musculus. It counts as functional. In outline: (§3)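 L1210 cells were seeded at 5 × 10^4 cells/mL, and conjugate plus 5 mM DFMO were added at seeding with 2 mM aminoguanidine present. After 48 h, growth was read by MTT at 540 nm relative to DFMO-only controls.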

Assay [4] has as its system L1210. Nature of the assay: In vitro 25% cell growth inhibition by the compound in L1210 cells. The class given is functional. The following applies: Mus musculus. Summed up: (§4)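 L1210 cells were seeded at 5 × 10^4 cells/mL with conjugate added at seeding, in medium with 2 mM aminoguanidine, for 48 h exposure. Growth was measured by MTT absorbance at 540 nm relative to untreated controls.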

A short description of assay [5]: Ratio of cellular uptake in CHO cells to that of CHO-MG cells at 2.5 uM. The class given is functional.
The subject of assay [6] is CHO. The experiment in a line: Cellular uptake of conjugates in CHO cells at a concentration of 2.5 uM (+/-15% SEM). It counts as functional, cell-based. The following applies: Cricetulus griseus. Summed up:
as §1

Assay [7] deals with CHO-MG. Nature of the assay: Cellular uptake of conjugates in CHO-MG cells at a concentration of 2.5 uM (+/-15% SEM). Conditions: Cricetulus griseus. The class given is functional, cell-based. Summed up: as §1
A short description of assay [8]: Ratio of cellular uptake in CHO cells to that of CHO-MG cells at 10 uM. The class given is functional.
For assay [9], the system named is CHO-MG. The experiment in a line: In vitro 50% cell growth inhibition by the compound in CHO-MG cells (control). It counts as functional, cell-based. Conditions: Cricetulus griseus. Summed up: as §2
The subject of assay [10] is L1210. The experiment in a line: Cellular uptake of conjugates in L1210 cells (control) at a concentration of 10 uM (+/-15% SEM). It counts as functional, cell-based. The following applies: Mus musculus. In outline:
(§5)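 L1210 cells were seeded at 2 × 10^5 cells/mL with conjugate added at seeding, in medium containing 2 mM aminoguanidine, and cultured 24 h. Washed cells were extracted in 0.2 N HClO4/2 M NaCl for 16 h at 4 °C. Intracellular conjugate was quantified by fluorimetry and expressed as nmol/mg protein. Mean of three determinations (±15%).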

For assay [11], the system named is CHO. The experiment in a line: Cellular uptake of conjugates in CHO cells at a concentration of 10 uM (+/-15% SEM). It counts as functional, cell-based. Conditions: Cricetulus griseus. In outline: as §1
Assay [12] concerns L1210. Nature of the assay: Cellular uptake of conjugates in L1210 cells pretreated with 5 mM DFMO at a concentration of 10 uM (+/-15% SEM). The class given is functional, cell-based. The following applies: Mus musculus. In outline:
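L1210 cells were seeded at 10^5 cells/mL in medium with 5 mM DFMO, and conjugates were added 24 h later. Cells were harvested after a further 24 h, extracted in 0.2 N HClO4/2 M NaCl and assayed by fluorimetry, expressed per mg protein. Mean of three determinations (±15%).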

The subject of assay [13] is L1210. The experiment in a line: Cellular uptake of conjugates in L1210 cells in presence of 500 uM SPD at a concentration of 5 uM (+/-15% SEM). Conditions: Mus musculus. It counts as functional, cell-based. In outline:
(§6)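 Same as the L1210 uptake assay: seeded at 2 × 10^5 cells/mL, conjugate plus 500 μM spermidine added together at seeding, 24 h exposure. Extraction in HClO4/NaCl, fluorimetric quantitation, normalized to protein. Mean of three determinations (±15%).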

In assay [14] the test system is Nucleic Acid. Nature of the assay: Drug concentration required to produce 50% inhibition of fluorescence bound ethidium to CT-DNA (1.26:1) (+/-SEM 5%). It counts as functional. The following applies: Bos taurus. In outline: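 Ethidium displacement: 1 μM CT-DNA with 1.26 μM ethidium bromide; conjugate stock added serially. Fluorescence was read at excitation 546 nm and emission 595 nm. The value is the conjugate concentration cutting DNA-bound ethidium fluorescence by 50%. Mean of three determinations (±5%).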

Assay [15] deals with L1210. Nature of the assay: Inhibition of [14C]SPD uptake by the compound in 5 min initial rate transport assay in L1210 cells. The class given is functional, cell-based, Mus musculus.
The subject of assay [16] is L1210. Nature of the assay: In vitro 50% cell growth inhibition by the compound in L1210 cells. It counts as functional, cell-based. Conditions: Mus musculus. In outline: as §4
In assay [17] the test system is L1210. The experiment in a line: Cellular uptake of conjugates in L1210 cells in presence of 500 uM SPD at a concentration of 10 uM (+/-15% SEM). It counts as functional, cell-based. The following applies: Mus musculus. In outline: as §6
For assay [18], the system named is L1210. The experiment in a line: Cellular uptake of conjugates in L1210 cells (control) at a concentration of 5 uM (+/-15% SEM). The class given is functional, cell-based. Conditions: Mus musculus. In outline: as §5
Assay [19] has as its system L1210. The experiment in a line: In vitro 50% cell growth inhibition by the compound in L1210 cells (control) with 5 mM DFMO addition. The class given is functional, cell-based. Conditions: Mus musculus. In outline: as §3

Experimental findings from ChEMBL document CHEMBL1135644, “Effect of spermine conjugation on the cytotoxicity and cellular transport of acridine” (J Med Chem, 2002) are described below.

On to `Cl.NCCCNCCCCNCCCNCCCNC(=O)c1c2ccccc2nc2ccccc12`, for which the Uptake (nM (mg of protein)-1) in [1] was 0.108; in [6] it was 0.014; in [7], 0.017; in [10], 0.239; in assay [11] it was 0.1; in assay [12] it was 0.587. For the same molecule, the values for the Uptake (nM (mg of protein)-1) in assay [13], in [17] and in [18] were 0.073, 0.221 and 0.086, respectively. The IC50 in assay [2] was 30 µM; in assay [9], 35 µM; in [16] it was 43 µM; in assay [19], 2.2 µM. Besides, the values for the IC25 in [3] and in assay [4] were 0.09 µM and 22 µM, respectively. Moreover, the figures for the Ratio in assay [5] and in [8] were 0.83 and 0.93, respectively. Besides, the Concentration for 50% ethidium displacement from DNA (C50) in assay [14] was determined as 120 nM. The molecule also gave a Ki in assay [15] of 0.097 µM.
